The record followed here is ChEMBL document CHEMBL4229411, “Senolytic activity of piperlongumine analogues: Synthesis and biological evaluation” (Bioorg Med Chem, 2018).

The source made the active and inactive calls. The calls are words filed in the database; no cut-off is given here. Where only a bound is given, the exact number is not on record here.

For data set [1], the target named is T1, Oxidation resistance protein 1 (Homo sapiens) (UniProt Q8N573).
T1 sequence (whole entry): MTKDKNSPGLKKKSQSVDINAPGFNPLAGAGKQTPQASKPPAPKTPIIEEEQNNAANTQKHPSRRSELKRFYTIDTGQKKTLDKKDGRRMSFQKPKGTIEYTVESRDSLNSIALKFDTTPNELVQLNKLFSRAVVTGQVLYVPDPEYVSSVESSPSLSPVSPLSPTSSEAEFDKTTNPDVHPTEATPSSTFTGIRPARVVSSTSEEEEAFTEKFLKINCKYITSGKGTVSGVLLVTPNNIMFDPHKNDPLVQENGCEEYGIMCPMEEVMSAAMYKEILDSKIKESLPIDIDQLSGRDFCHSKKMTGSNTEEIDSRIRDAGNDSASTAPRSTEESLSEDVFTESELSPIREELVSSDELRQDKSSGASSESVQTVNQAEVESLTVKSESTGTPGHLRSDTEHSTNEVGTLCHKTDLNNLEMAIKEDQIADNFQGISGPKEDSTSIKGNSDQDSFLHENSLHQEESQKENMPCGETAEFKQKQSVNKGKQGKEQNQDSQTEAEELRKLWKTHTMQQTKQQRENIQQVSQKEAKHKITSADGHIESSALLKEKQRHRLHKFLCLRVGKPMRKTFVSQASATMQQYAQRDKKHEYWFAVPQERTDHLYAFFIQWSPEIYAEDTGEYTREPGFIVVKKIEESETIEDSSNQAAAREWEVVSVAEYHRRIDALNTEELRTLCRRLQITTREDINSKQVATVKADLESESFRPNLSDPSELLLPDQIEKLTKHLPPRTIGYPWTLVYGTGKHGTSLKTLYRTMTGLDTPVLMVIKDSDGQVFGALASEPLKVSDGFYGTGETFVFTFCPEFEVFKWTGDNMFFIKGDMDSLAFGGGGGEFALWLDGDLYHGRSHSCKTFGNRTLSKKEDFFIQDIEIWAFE
In words: Induction of OXR1 degradation in ionizing radiation induced human WI38 senescent cells at 5 uM after 24 hrs by Western blot analysis. Summed up: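 Cells were lysed in RIPA buffer with EDTA/EGTA and proteins were transferred to PVDF. Membranes were blocked in 5% nonfat milk/TBST and probed overnight at 4 °C for OXR1 and β-actin. Bands were quantified; mean ± SEM, n = 3.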
A general note: In western blotting, separated proteins are transferred to a membrane and probed.

Data set [2] relates to WI-38. In words: Senolytic activity against non-senescent human WI38 cells assessed as reduction in cell viability by propidium iodide staining based flow cytometry. Summed up:
(§1)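 WI-38 fibroblasts were grown in DMEM/10% FBS with penicillin/streptomycin at 37 °C, 5% CO2. Low-passage cells (<25 passages) served as non-senescent controls.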
In general terms: Flow cytometry measures light scatter and fluorescence of single cells or particles in a stream.

A short description of data set [3]: Selectivity index, ratio of EC50 for non-senescent human WI38 cells to EC50 for ionizing radiation induced human WI38 senescent cells. The format is functional, WI-38. Put shortly:
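Human WI-38 fibroblasts were grown in DMEM with 10% FBS and penicillin/streptomycin at 37 °C in 5% CO2. Low-passage cells (<25 passages) served as non-senescent controls. Viability was read by flow cytometry.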

The subject of data set [4] is WI-38. In words: Senolytic activity against ionizing radiation induced human WI38 senescent cells assessed as reduction in cell viability by propidium iodide staining based flow cytometry. The format is functional. Put shortly: as §1
Data set [5] in a line: Toxicity in po dosed mouse. The format is organism-based. As to conditions: in vivo.
The test system of data set [6] is WI-38. In words: Induction of ROS production in ionizing radiation induced human WI38 senescent cells up to 64 uM after […] by DHR123 dye based flow cytometry. It is filed as functional, cell-based.
The test system of data set [7] is WI-38. In words: Induction of apoptosis in ionizing radiation induced human WI38 senescent cells assessed as necrotic cells at 10 uM after 48 hrs by Annexin V-FITC/propidium iodide staining based flow cytometry (reference value: […]). It is filed as functional.
For data set [8], the system named is WI-38. Briefly: Induction of apoptosis in ionizing radiation induced human WI38 senescent cells assessed as early apoptotic cells at 10 uM after 48 hrs by Annexin V-FITC/propidium iodide staining based flow cytometry (reference value: […]). The format is functional.
The subject of data set [9] is WI-38. Briefly: Induction of apoptosis in ionizing radiation induced human WI38 senescent cells assessed as late apoptotic cells at 10 uM after 48 hrs by Annexin V-FITC/propidium iodide staining based flow cytometry (reference value: […]). The format is functional.
Data set [10] has as its system WI-38. Briefly: Induction of apoptosis in ionizing radiation induced human WI38 senescent cells assessed as live cells at 10 uM after 48 hrs by Annexin V-FITC/propidium iodide staining based flow cytometry (reference value: 87%). The format is functional.

Regarding `C=C1CCCN(C(=O)/C=C/c2cc(OC)c(OC)c(OC)c2)C1=O`, in data set [1], the outcome was Active.

On to `C=C1CCCCN(C(=O)/C=C/c2cc(OC)c(OC)c(OC)c2)C1=O`, for which, in data set [1], the result was Active.

On to `C=C1CCN(C(=O)/C=C/c2cc(OC)c(OC)c(OC)c2)C1=O`, for which the outcome in data set [1] was Active.

For the molecule `COc1cc(/C=C/C(=O)N2CCC=CC2=O)cc(OC)c1OC` [PIPLARTINE], the EC50 (as a rule, the concentration that produces a half-maximal response) is 20.3 µM in the data set with WI-38 [2] and 8 µM in the data set on WI-38 [4]. Moreover, the result (in [1]; in the data set on WI-38 [6]) was Active. Besides, the “Ratio EC50” value in data set [3] turned out to be 2.5. The MTD in [5] is greater than 1000 mg/kg.

As for `CC(C)[C@H](NC(=O)c1ccc2ccccc2n1)C(=O)N[C@@H](CC(=O)O)C(=O)COc1c(F)cccc1F`, the Activity in the data set on WI-38 [7] is on record as 3.4%; with WI-38 [8], 7.7%; in the data set with WI-38 [9] it was 8%; with WI-38 [10] it was 80.9%.
